Activity calls are given as the source filed them. The rule behind the calls is not given here.
How the values were obtained:
Zika virus = test: Inhibition of 2'-O-methyltransferase in Zika virus at 200 uM
Dengue virus = test: Inhibition of 2'-O-methyltransferase in Dengue virus at 200 uM
Orthopoxvirus vaccinia [1] = test: Inhibition of 2'-O-methyltransferase activity of Vaccinia virus VP39 at 200 uM
West Nile virus = test: Inhibition of 2'-O-methyltransferase in West-Nile virus at 200 uM
[2] = tested on: Severe acute respiratory syndrome-related coronavirus; test: Inhibition of N7-MTase activity of N-terminal His6-tagged SARS-CoV nsp14 expressed in Escherichia coli using GpppAC4 and [3H]SAM as substrate at 50 uM preincubated with enzyme followed by substrate addition and measured after 30 mins by filter binding assay
Summary of the method: (§1)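 Filter binding assay in 40 mM Tris-HCl pH 8.0, 1 mM DTT, 1 mM MgCl2, 2 µM SAM, 0.1 µM 3H-SAM and 0.7 µM GpppAC4 RNA. Enzyme is nsp14 (50 nM), hRNMT (50 nM) or vaccinia D1–D12 (41 U). Compound is at 50 µM with 5% final DMSO. Reactions run 30 min at 30 °C, are stopped by ice-cold water dilution, and 3H on DEAE filters is counted. Percent inhibition is relative to a 5% DMSO control, mean of three experiments.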

[3] = target: RNA-N7 MTase (mRNA cap guanine-N(7) methyltransferase) (Homo sapiens, UniProt O43148); test: Inhibition of N-terminal His6-tagged human RNA-N7 MTase expressed in Escherichia coli using GpppAC4 and [3H]SAM as substrate at 50 uM preincubated with enzyme followed by substrate addition and measured after 30 mins by filter binding assay; conditions: probe GpppAC4 and [3H]SAM; summary of the method: as §1
Sequence of RNA-N7 MTase (mRNA cap guanine-N(7) methyltransferase) (O43148 whole entry): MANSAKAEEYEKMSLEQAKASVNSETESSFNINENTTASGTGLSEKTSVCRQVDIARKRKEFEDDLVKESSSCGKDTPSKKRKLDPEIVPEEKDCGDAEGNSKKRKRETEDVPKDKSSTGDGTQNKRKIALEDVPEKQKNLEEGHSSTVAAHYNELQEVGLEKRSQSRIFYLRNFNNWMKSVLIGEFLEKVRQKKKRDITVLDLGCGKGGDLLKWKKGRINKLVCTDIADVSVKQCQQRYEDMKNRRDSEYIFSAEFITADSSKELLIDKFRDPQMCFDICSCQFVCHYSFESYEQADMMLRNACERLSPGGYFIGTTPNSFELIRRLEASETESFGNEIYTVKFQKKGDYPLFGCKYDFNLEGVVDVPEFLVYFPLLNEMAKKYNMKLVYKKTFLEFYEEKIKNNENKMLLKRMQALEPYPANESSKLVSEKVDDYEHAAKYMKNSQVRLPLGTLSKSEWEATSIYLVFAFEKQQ

Orthopoxvirus vaccinia [4] = test: Inhibition of N7-MTase activity of Vaccinia virus mRNA capping enzyme D1/D12 complex using GpppAC4 and [3H]SAM as substrate at 50 uM preincubated with enzyme followed by substrate addition and measured after 30 mins by filter binding assay; summary of the method: as §1
[5] = tested on: Severe acute respiratory syndrome-related coronavirus; test: Inhibition of 2'-O-MTase activity of SARS-CoV nsp10/16 complex at 200 uM
[6] = target: mRNA cap guanine-N(7) methyltransferase (Homo sapiens, UniProt O43148); test: Inhibition of N-terminal His6-tagged human RNA-N7 MTase expressed in Escherichia coli using GpppAC4 and [3H]SAM as substrate preincubated with enzyme followed by substrate addition and measured after 30 mins by filter binding assay
Sequence of mRNA cap guanine-N(7) methyltransferase (O43148 whole entry): as above
Summary of the method: (§2)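 Dose-response filter binding assay with nsp14 or hRNMT (each 50 nM) pre-incubated with increasing compound concentrations (5% final DMSO). Then 0.7 µM GpppAC4, 2 µM SAM and 0.1 µM 3H-SAM are added in Tris pH 8.0/DTT/MgCl2, 30 min at 30 °C. IC50 is taken from a Hill slope fit, mean of three independent experiments.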

[7] = Inhibition of N7-MTase activity of N-terminal His6-tagged SARS-CoV nsp14 expressed in Escherichia coli using GpppAC4 and [3H]SAM as substrate preincubated with enzyme followed by substrate addition and measured after 30 mins by filter binding assay; parameters: species or system Severe acute respiratory syndrome-related coronavirus; summary of the method: as §2
[8] = tested on: Severe acute respiratory syndrome-related coronavirus; test: Binding affinity to SARS-CoV nsp14 assessed as increase in melting temperature at 1 mM at pH 7.5 by differential scanning fluorimetry
Summary of the method: (§3)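 Purified SARS-CoV nsp14 (5 µM) in 20 mM HEPES pH 7.5, 150 mM NaCl and 1X SYPRO orange, with 1 mM compound (DMSO stock; SAM and sinefungin from water). Protein is mixed with compound before dye is added. Fluorescence is read from 20 to 95 °C at 0.2 °C/min. Tm comes from curve fitting, and ΔTm is taken against a 5% DMSO control.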

[9] = tested on: Severe acute respiratory syndrome-related coronavirus; test: Binding affinity to SARS-CoV nsp14 assessed as melting temperature at 1 mM at pH 7.5 by differential scanning fluorimetry; summary of the method: as §3

| Structure (SMILES) | inhibition (Zika virus) | inhibition (Dengue virus) | inhibition (Orthopoxvirus vaccinia [1]) | inhibition (West Nile virus) | inhibition [2] | inhibition at 0.5 h, 50 µM [3] [%] | inhibition (Orthopoxvirus vaccinia [4]) | inhibition [5] | IC50 [6] [µM] | IC50 [7] [µM] | ΔTm [8] [°C] | Tm [9] [°C] |
| --- | --- | --- | --- | --- | --- | --- | --- | --- | --- | --- | --- | --- |
| COC(=O)CCCN(CCO[C@@H]1[C@H](O)[C@@H](CO)O[C@H]1n1cnc2c(N)ncnc21)C[C@H]1O[C@@H](n2cnc3c(N)ncnc32)[C@H](O)[C@@H]1O | inactive | inactive | inactive | inactive | inactive | 32.8 | 69.2% | inactive | – | – | – | – |
| Nc1ncnc2c1ncn2[C@@H]1O[C@H](CN(CCO[C@@H]2[C@H](O)[C@@H](CO)O[C@H]2n2cnc3c(N)ncnc32)CC[C@H](N)C(=O)O)[C@@H](O)[C@H]1O | inactive | inactive | inactive | inactive | 72% | 77.4 | 85.8% | inactive | 10.9 | 40.6 | – | – |
| COC(=O)[C@@H](N)CCN(CCO[C@@H]1[C@H](O)[C@@H](CO)O[C@H]1n1cnc2c(N)ncnc21)C[C@H]1O[C@@H](n2cnc3c(N)ncnc32)[C@H](O)[C@@H]1O | inactive | inactive | inactive | inactive | 30.6% | 33.2 | 32.1% | inactive | – | – | – | – |
| NC(=O)[C@@H](N)CCN(CCO[C@@H]1[C@H](O)[C@@H](CO)O[C@H]1n1cnc2c(N)ncnc21)C[C@H]1O[C@@H](n2cnc3c(N)ncnc32)[C@H](O)[C@@H]1O | inactive | inactive | inactive | inactive | 13.1% | 12.2 | 53.2% | inactive | – | – | – | – |
| CCCCN(CCO[C@@H]1[C@H](O)[C@@H](CO)O[C@H]1n1cnc2c(N)ncnc21)C[C@H]1O[C@@H](n2cnc3c(N)ncnc32)[C@H](O)[C@@H]1O | inactive | inactive | inactive | inactive | inactive | 27.5 | inactive | inactive | – | – | – | – |
| Nc1ncnc2c1ncn2[C@@H]1O[C@H](CNCCO[C@@H]2[C@H](O)[C@@H](CO)O[C@H]2n2cnc3c(N)ncnc32)[C@@H](O)[C@H]1O | inactive | inactive | inactive | inactive | 31% | 35.2 | 20.3% | inactive | – | – | – | – |
| Nc1ncnc2c1ncn2[C@@H]1O[C@H](CN(CCCC(=O)O)CCO[C@@H]2[C@H](O)[C@@H](CO)O[C@H]2n2cnc3c(N)ncnc32)[C@@H](O)[C@H]1O | inactive | inactive | inactive | inactive | 43% | – | inactive | inactive | – | – | – | – |
| Nc1ncnc2c1ncn2[C@@H]1O[C@H](CSCC[C@H](N)C(=O)O)[C@@H](O)[C@H]1O | – | – | – | – | – | – | – | – | – | – | 6.5 | – |
| Nc1ncnc2c1ncn2[C@@H]1OC(CN(CCCc2ccccc2)CCO[C@@H]2[C@H](O)C(CO)O[C@H]2n2cnc3c(N)ncnc32)[C@@H](O)[C@H]1O (single isomer, unassigned) | inactive | inactive | inactive | inactive | 38.4% | 23.1 | 11.6% | inactive | > 500 | 55.5 | 4.6 | > 40 |
| COc1ccc(S(=O)(=O)N(CCO[C@@H]2[C@H](O)C(CO)O[C@H]2n2cnc3c(N)ncnc32)CC2O[C@@H](n3cnc4c(N)ncnc43)[C@H](O)[C@@H]2O)c([N+](=O)[O-])c1 (single isomer, unassigned) | inactive | inactive | inactive | inactive | 96.6% | 31.8 | 4.6% | inactive | > 500 | 3.9 | 4.6 | > 40 |
| Nc1ncnc2c1ncn2[C@@H]1OC(CN(CCO[C@@H]2[C@H](O)C(CO)O[C@H]2n2cnc3c(N)ncnc32)S(=O)(=O)c2ccc(Cl)cc2)[C@@H](O)[C@H]1O (single isomer, unassigned) | inactive | inactive | inactive | inactive | 96.2% | 20.2 | 19.7% | inactive | – | 1.5 | 4.6 | > 40 |
| Nc1ncnc2c1ncn2[C@@H]1OC(CN(CCO[C@@H]2[C@H](O)C(CO)O[C@H]2n2cnc3c(N)ncnc32)Cc2ccc(Cl)cc2)[C@@H](O)[C@H]1O (single isomer, unassigned) | inactive | inactive | inactive | inactive | 75.9% | 14.7 | 4.5% | inactive | – | 9.9 | 4.6 | > 40 |
| Nc1ncnc2c1ncn2[C@@H]1OC(CN(CCO[C@@H]2[C@H](O)C(CO)O[C@H]2n2cnc3c(N)ncnc32)Cc2ccc(Cl)c([N+](=O)[O-])c2)[C@@H](O)[C@H]1O (single isomer, unassigned) | inactive | inactive | inactive | inactive | 94% | – | 4.3% | inactive | – | 2.4 | 4.6 | > 40 |
| Nc1ncnc2c1ncn2[C@@H]1OC(CN(CCO[C@@H]2[C@H](O)C(CO)O[C@H]2n2cnc3c(N)ncnc32)S(=O)(=O)c2ccc([N+](=O)[O-])cc2)[C@@H](O)[C@H]1O (single isomer, unassigned) | inactive | inactive | inactive | inactive | 88.6% | 66 | 49.8% | inactive | > 500 | 2.6 | 4.6 | > 40 |
| COc1cc([N+](=O)[O-])ccc1S(=O)(=O)N(CCO[C@@H]1[C@H](O)C(CO)O[C@H]1n1cnc2c(N)ncnc21)CC1O[C@@H](n2cnc3c(N)ncnc32)[C@H](O)[C@@H]1O (single isomer, unassigned) | inactive | inactive | inactive | inactive | 47.6% | 44.2 | 5.3% | inactive | 169 | 70.4 | 4.6 | > 40 |
| Nc1ncnc2c1ncn2[C@@H]1OC(CN(CCO[C@@H]2[C@H](O)C(CO)O[C@H]2n2cnc3c(N)ncnc32)S(=O)(=O)c2ccc(C(F)(F)F)cc2[N+](=O)[O-])[C@@H](O)[C@H]1O (single isomer, unassigned) | inactive | inactive | inactive | inactive | 94.6% | 23.3 | 10.1% | inactive | 276 | 5.7 | 4.6 | > 40 |
| Nc1ncnc2c1ncn2[C@@H]1O[C@H](C[C@@H](N)CC[C@H](N)C(=O)O)[C@@H](O)[C@H]1O [SINEFUNGIN] | – | – | – | – | 98.3% | 99.8 | 99.8% | – | < 0.05 | 0.36 | 4.4 | – |

Reference: ChEMBL document CHEMBL4765355, “Synthesis of adenine dinucleosides SAM analogs as specific inhibitors of SARS-CoV nsp14 RNA cap guanine-N7-methyltransferase” (Eur J Med Chem, 2020)
